pIC50: −log10 of the molar value. The source made the active and inactive calls. No cut-off for these calls is given here.
Columns and labels:
A549 = experiment: Cytotoxicity against human A549 cells assessed as reduction in cell viability by SRB assay; format: functional, cell-based
Method in brief: (§1)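 Cells seeded in 96-well plates and exposed to compounds for the stated times. Zero-day controls were incubated 30 min. Cells were fixed and stained with 0.4% SRB in 1% acetic acid, and bound dye was dissolved in 10 mM Tris (pH 10.0). A515 was read, and IC50 was calculated by non-linear regression.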

HCT-116 = experiment: Cytotoxicity against human HCT-116 cells assessed as reduction in cell viability by SRB assay; format: functional, cell-based; method in brief: as §1
MDA-MB-231 [1] = experiment: Cytotoxicity against human MDA-MB-231 cells assessed as reduction in cell viability by SRB assay; format: functional, cell-based; method in brief: as §1
SK-HEP1 = experiment: Cytotoxicity against human SK-HEP1 cells assessed as reduction in cell viability by SRB assay; format: functional, cell-based; method in brief: as §1
SNU-638 = experiment: Cytotoxicity against human SNU-638 cells assessed as reduction in cell viability by SRB assay; format: functional, cell-based; method in brief: as §1
[2] = target: Histone-lysine N-methyltransferase, H3 lysine-79 specific (Homo sapiens) (UniProt Q8TEK3); experiment: Inhibition of DOT1L in human MDA-MB-231 cells assessed as down regulation of H3K79me2 expression at 200 nM by Western blot analysis; format: cell-based
Method in brief: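 MDA-MB-231 lysates were made in 2× SDS sample buffer with vanadate and fluoride. 5-20 μg protein was run on 8–15% SDS-PAGE and blotted to PVDF. Membranes were blocked in 5% BSA, probed for H3K79me2 with total histone H3, and detected by ECL. Mean ± SD (n = 3), representative of three separate experiments.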

[3] = target: Histone-lysine N-methyltransferase, H3 lysine-79 specific (Homo sapiens) (UniProt Q8TEK3); experiment: Inhibition of human N-terminal GST-tagged DOT1L (2 to 416 residues) expressed in Escherichia coli at 200 nM using DOT1L substrate measured after 2 hrs in presence of SAM by ELISA
Method in brief: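 Cell-free DOT1L enzyme activity assay using 500 ng DOT1L per well. Compound was incubated 2 h before read-out. EPZ-5676 (100 nM) was the positive control. Mean ± SD (n = 3), representative of three separate experiments.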

[4] = target: Histone-lysine N-methyltransferase, H3 lysine-79 specific (Homo sapiens) (UniProt Q8TEK3); experiment: Inhibition of DOT1L in human MDA-MB-231 cells assessed as effect on H3K4 methylation at 200 nM by Western blot analysis; format: cell-based
Method in brief: (§2)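 MDA-MB-231 cell lysates in 2× SDS buffer, protein by BCA; 5–20 μg on 8–15% SDS-PAGE, transferred to PVDF, BSA-blocked and probed with antibodies to H3K4me2, H3K27me2, H3K36me2, H3K79me2 and total histone H3; ECL detection. Mean ± SD (n = 3), three separate experiments.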

[5] = target: Histone-lysine N-methyltransferase, H3 lysine-79 specific (Homo sapiens) (UniProt Q8TEK3); experiment: Inhibition of DOT1L in human MDA-MB-231 cells assessed as effect on H3K27 methylation at 200 nM by Western blot analysis; format: cell-based; method in brief: as §2
[6] = target: Histone-lysine N-methyltransferase, H3 lysine-79 specific (Homo sapiens) (UniProt Q8TEK3); experiment: Inhibition of DOT1L in human MDA-MB-231 cells assessed as effect on H3K36 methylation at 200 nM by Western blot analysis; format: cell-based; method in brief: as §2
[7] = target: Histone-lysine N-methyltransferase, H3 lysine-79 specific (Homo sapiens) (UniProt Q8TEK3); experiment: Inhibition of DOT1L in human MDA-MB-231 cells assessed as effect on histone H3 methylation at 200 nM by Western blot analysis; format: cell-based; method in brief: as §2
MDA-MB-231 [8] = experiment: Antimigratory activity in human MDA-MB-231 cells assessed as suppression of wound closure at 400 nM after 24 hrs by microscopic analysis; format: functional, cell-based
Method in brief: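 MDA-MB-231 monolayers at 80–90% confluence scratched with a pipette tip, washed with PBS, then kept 24 h in medium with 1% FBS plus compound at various concentrations. Wounds photographed at 0 and 24 h; area measured by image analysis and expressed as wound healing (%) relative to the 0 h area. Mean ± SD (n = 3), three separate experiments.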

MDA-MB-231 [9] = experiment: Antiinvasive activity in human MDA-MB-231 cells assessed as reduction in cell invasion through matrigel-coated chamber at 400 nM after 24 hrs by diff-quik staining based microscopic analysis; format: functional
Method in brief: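 MDA-MB-231 cells pretreated with compound (50–400 nM) for 24 h, harvested into serum-free medium and plated at 0.5–1 × 10⁶ cells/chamber on transwell inserts (8 μm pores) coated with type I collagen and 1:20 Matrigel/PBS; 30% FBS medium as chemoattractant below. After 24 h, invaded cells fixed, Diff-Quik stained, counted in 5 random fields at 200×; three separate experiments.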

[10] = Toxicity in human MDA-MB-231 cells xenografted BALB/c nu mouse assessed as body weight loss at 5 mg/kg, ip administered thrice per week for 38 days measured once per week during compound dosing; format: organism-based; conditions: in vivo, 912 h, time 38 day
Method in brief: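 Female BALB/c-nu mice (5–6 wk) given 1 × 10⁷ luciferase-expressing MDA-MB-231 cells in 50:50 DMEM/Matrigel into the fourth fat pad; randomized after 10 days (six per group). Dosed ip in EtOH/Cremophor/saline (5:5:90) three times weekly for 38 days. Tumor L, W, H measured by caliper, volume = LWH/2; body weight weekly; tumors excised and weighed at termination.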

MCF-10A = experiment: Cytotoxicity against human MCF-10A cells assessed as reduction in cell viability by SRB assay; format: cell-based; method in brief: as §1
[11] = Selectivity ratio of IC50 for human MCF-10A cells to IC50 for human A549 cells; format: toxicity; conditions: MCF-10A cells versus A549 cells, read-out: Ratio IC50
[12] = Selectivity ratio of IC50 for human MCF-10A cells to IC50 for human HCT-116 cells; format: toxicity; conditions: MCF-10A cells versus HCT-116 cells, read-out: Ratio IC50
[13] = Selectivity ratio of IC50 for human MCF-10A cells to IC50 for human MDA-MB-231 cells; format: toxicity; conditions: MCF-10A cells versus MDA-MB-231 cells, read-out: Ratio IC50
[14] = Selectivity ratio of IC50 for human MCF-10A cells to IC50 for human SK-HEP1 cells
Method in brief: (§3)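 Cytotoxicity by SRB assay: cells seeded in 96-well plates and treated with compounds; fixed, stained with 0.4% SRB in 1% acetic acid, dye dissolved in 10 mM Tris (pH 10.0), absorbance read at 515 nm. IC50 by non-linear regression, means of at least three experiments; ratio of MCF10A IC50 to cancer-line IC50.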

[15] = Selectivity ratio of IC50 for human MCF-10A cells to IC50 for human SNU-638 cells; method in brief: as §3

Chain of Histone-lysine N-methyltransferase, H3 lysine-79 specific (Homo sapiens) (Q8TEK3 whole entry, looked up, the tested form may be a part): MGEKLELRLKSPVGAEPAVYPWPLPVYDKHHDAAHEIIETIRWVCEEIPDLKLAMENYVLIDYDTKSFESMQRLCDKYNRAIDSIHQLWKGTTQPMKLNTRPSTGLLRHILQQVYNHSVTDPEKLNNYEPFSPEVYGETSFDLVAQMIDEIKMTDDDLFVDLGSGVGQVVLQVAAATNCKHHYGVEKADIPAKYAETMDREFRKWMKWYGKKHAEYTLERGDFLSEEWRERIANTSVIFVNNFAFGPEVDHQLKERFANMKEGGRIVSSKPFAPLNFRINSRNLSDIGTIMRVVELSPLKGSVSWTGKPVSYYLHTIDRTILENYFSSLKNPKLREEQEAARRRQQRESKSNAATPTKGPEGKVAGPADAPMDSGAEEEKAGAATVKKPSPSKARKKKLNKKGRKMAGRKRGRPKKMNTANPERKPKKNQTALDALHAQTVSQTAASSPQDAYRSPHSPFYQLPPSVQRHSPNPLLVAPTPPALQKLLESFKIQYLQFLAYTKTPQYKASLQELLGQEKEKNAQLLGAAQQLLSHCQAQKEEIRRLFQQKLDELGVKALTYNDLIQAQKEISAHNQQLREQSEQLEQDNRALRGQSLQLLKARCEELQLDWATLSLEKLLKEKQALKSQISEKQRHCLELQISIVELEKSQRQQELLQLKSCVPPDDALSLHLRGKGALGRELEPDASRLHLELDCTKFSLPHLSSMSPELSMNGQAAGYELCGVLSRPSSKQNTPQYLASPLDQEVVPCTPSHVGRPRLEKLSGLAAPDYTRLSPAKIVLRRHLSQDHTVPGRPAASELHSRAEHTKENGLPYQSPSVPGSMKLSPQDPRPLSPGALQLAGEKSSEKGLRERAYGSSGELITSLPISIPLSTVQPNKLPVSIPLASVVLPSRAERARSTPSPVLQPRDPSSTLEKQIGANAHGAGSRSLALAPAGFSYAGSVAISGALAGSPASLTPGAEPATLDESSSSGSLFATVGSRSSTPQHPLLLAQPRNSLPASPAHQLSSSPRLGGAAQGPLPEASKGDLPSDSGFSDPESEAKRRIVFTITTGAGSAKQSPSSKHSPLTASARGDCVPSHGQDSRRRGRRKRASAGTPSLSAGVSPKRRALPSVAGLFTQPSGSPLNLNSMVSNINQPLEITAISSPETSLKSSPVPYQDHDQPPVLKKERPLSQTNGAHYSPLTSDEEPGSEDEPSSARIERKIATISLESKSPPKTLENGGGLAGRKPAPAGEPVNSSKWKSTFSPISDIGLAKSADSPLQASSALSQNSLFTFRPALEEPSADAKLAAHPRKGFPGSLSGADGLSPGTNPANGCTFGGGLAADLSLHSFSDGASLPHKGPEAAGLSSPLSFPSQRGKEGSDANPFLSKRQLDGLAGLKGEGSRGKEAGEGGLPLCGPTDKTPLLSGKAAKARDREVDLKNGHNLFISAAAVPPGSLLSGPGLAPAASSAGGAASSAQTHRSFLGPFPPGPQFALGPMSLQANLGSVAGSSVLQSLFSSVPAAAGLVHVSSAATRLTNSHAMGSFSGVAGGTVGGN

Row | Compound | pIC50 (A549) | pIC50 (HCT-116) | pIC50 (MDA-MB-231 [1]) | pIC50 (SK-HEP1) | pIC50 (SNU-638) | H3K79me2 downregulation (active/not active) [2] | inhibition [3] | further results
1 | O=C(NCC[Se][Se]CCNC(=O)/C(Cc1ccc(F)c(F)c1)=N/O)/C(Cc1ccc(F)c(F)c1)=N/O | 6.48 | 6.74 | 6.38 | 6.57 | 7.30 | Active | – | –
2 | O=C(NCC[Se][Se]CCNC(=O)/C(Cc1ccc(F)cc1)=N/O)/C(Cc1ccc(F)cc1)=N/O | 7.00 | 6.96 | 6.89 | 6.85 | 7.15 | – | – | –
3 | O=C(NCCSSCCNC(=O)/C(Cc1ccc(O)c(Br)c1)=N/O)/C(Cc1ccc(O)c(Br)c1)=N/O [PSAMMAPLIN A] | 5.75 | 6.21 | 5.88 | 5.89 | 6.25 | – | inactive | inhibition [4]: inactive; inhibition [5]: inactive; inhibition [6]: inactive; inhibition [7]: inactive; Activity (MDA-MB-231 [8]): inactive; Activity (MDA-MB-231 [9]): inactive
4 | O=C(NCC[Se][Se]CCNC(=O)/C(Cc1ccc2ccccc2c1)=N/O)/C(Cc1ccc2ccccc2c1)=N/O | 6.42 | 6.92 | 6.72 | 6.77 | 6.57 | inactive | – | –
5 | CC(=O)O[C@H]1C(=O)[C@@]2(C)[C@H]([C@H](OC(=O)c3ccccc3)[C@]3(O)C[C@H](OC(=O)[C@H](O)[C@@H](NC(=O)c4ccccc4)c4ccccc4)C(C)=C1C3(C)C)[C@]1(OC(C)=O)CO[C@@H]1C[C@@H]2O [PACLITAXEL] | – | – | – | – | – | – | – | Activity [10]: Toxic
6 | O=C(NCC[Se][Se]CCNC(=O)/C(Cc1ccc(OCc2ccccc2)cc1)=N/O)/C(Cc1ccc(OCc2ccccc2)cc1)=N/O | 6.85 | 7.00 | 6.85 | 6.55 | 6.39 | Active | Active | –
7 | O=C(NCC[Se][Se]CCNC(=O)/C(Cc1ccc(Cl)c(Cl)c1)=N/O)/C(Cc1ccc(Cl)c(Cl)c1)=N/O | 6.55 | 6.28 | 6.60 | 6.49 | 6.74 | Active | – | –
8 | CCOc1ccc(C/C(=N\O)C(=O)NCC[Se][Se]CCNC(=O)/C(Cc2ccc(OCC)cc2)=N/O)cc1 | 7.30 | 7.15 | 6.70 | 6.74 | 7.52 | Active | Active | –
9 | O=C(NCC[Se][Se]CCNC(=O)/C(Cc1ccc(Cl)cc1)=N/O)/C(Cc1ccc(Cl)cc1)=N/O | 6.60 | 6.55 | 6.48 | 6.48 | 6.66 | Active | – | –
10 | O=C(NCC[Se][Se]CCNC(=O)/C(Cc1ccc(O)c(Br)c1)=N/O)/C(Cc1ccc(O)c(Br)c1)=N/O | 7.52 | 8.00 | 6.80 | 6.68 | 7.70 | Active | Active | pIC50 (MCF-10A): 4.79; selectivity ratio [11]: > 100; selectivity ratio [12]: > 100; selectivity ratio [13]: > 100; Ratio IC50 [14]: 77; Ratio IC50 [15]: >100
11 | O=C(NCC[Se][Se]CCNC(=O)/C(Cc1ccc(Br)cc1)=N/O)/C(Cc1ccc(Br)cc1)=N/O | 6.51 | 6.77 | 6.41 | 6.51 | 6.82 | Active | – | –
12 | O=C(NCC[Se][Se]CCNC(=O)/C(Cc1ccc(O)c(F)c1)=N/O)/C(Cc1ccc(O)c(F)c1)=N/O | 7.70 | 8.00 | 6.72 | 6.89 | 7.70 | Active | Active | –
13 | O=C(NCC[Se][Se]CCNC(=O)/C(Cc1ccc(O)c(Cl)c1)=N/O)/C(Cc1ccc(O)c(Cl)c1)=N/O | 7.70 | 8.00 | 6.77 | 6.96 | 8.00 | Active | Active | –
14 | COc1cc([C@@H]2c3cc4c(cc3[C@@H](O[C@@H]3O[C@@H]5CO[C@@H](C)O[C@H]5[C@H](O)[C@H]3O)[C@H]3COC(=O)[C@H]23)OCO4)cc(OC)c1O [ETOPOSIDE] | – | 5.92 | 5.06 | 6.40 | 6.70 | – | – | –
15 | CC(C)(C)c1ccc(C/C(=N\O)C(=O)NCC[Se][Se]CCNC(=O)/C(Cc2ccc(C(C)(C)C)cc2)=N/O)cc1 | 7.00 | 6.89 | 7.00 | 6.72 | 6.55 | Active | Active | –
16 | O=C(NCC[Se][Se]CCNC(=O)/C(Cc1ccc([N+](=O)[O-])cc1)=N/O)/C(Cc1ccc([N+](=O)[O-])cc1)=N/O | 7.05 | 7.05 | 7.05 | 6.77 | 7.22 | Active | Active | –

From ChEMBL document CHEMBL4706701, “Synthesis and biological activity of selenopsammaplin A and its analogues as antitumor agents with DOT1L inhibitory activity” (Bioorg Med Chem, 2021)
